Screens (PubChem BioAssay)
TAAR1 agonist = human TAAR1 agonism; Q96RJ0; CHO RD-HGA16 TAAR1, Fluo-8 calcium fluorescence; vehicle wells 0%, saturating PEA agonist 100%; activation, % at 3 µM; hit rate 0.99% among 360,000;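 active means activation above the mean activation of all test compounds in the run plus 3 SD, cut at about 38% in these data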
Target sequence (Q96RJ0 whole entry, looked up): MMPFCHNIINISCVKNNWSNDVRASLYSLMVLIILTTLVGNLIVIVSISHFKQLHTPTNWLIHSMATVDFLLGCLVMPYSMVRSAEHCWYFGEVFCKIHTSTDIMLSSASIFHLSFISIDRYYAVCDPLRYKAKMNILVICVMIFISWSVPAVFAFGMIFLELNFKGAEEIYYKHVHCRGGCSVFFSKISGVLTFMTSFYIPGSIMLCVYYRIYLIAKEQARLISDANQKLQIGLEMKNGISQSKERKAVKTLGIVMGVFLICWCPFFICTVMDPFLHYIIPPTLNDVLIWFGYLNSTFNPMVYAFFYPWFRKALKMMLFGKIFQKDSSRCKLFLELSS
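Test system: RD-HGA16 (CHO) cells co-expressing Gα16 and hTAAR1 / Benchmarks: DMSO vehicle as 0%, PEA at EC100 as 100% / Repeats: no replicates (n 1) / Measure: % activation from peak over basal fluorescence ratio, DMSO-to-PEA scaled / Timing: 17-24 h plating, Fluo-8 75 min 37 °C, 30 min RT / Technique: kinetic Fluo-8 calcium fluorescence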
TAAR1 antag = human TAAR1 antagonism; CHO RD-HGA16 TAAR1, Fluo-8 calcium fluorescence, antagonist; inhibition, % at 3 µM; AID 624466; hit rate 1.5% among 360,000; Q96RJ0;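 active means inhibition above a per-plate cutoff, the mean inhibition of test compounds on that plate plus 3 SD, cut at about 49% in these data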
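Material: CHO RD-HGA16 cells bearing hTAAR1; compound dosing: one-point dosing, 3 µM nominal final; schedule: dye loading 75 min at 37 °C, then 30 min room temperature; measured by: calcium fluorescence with Fluo-8; control set: vehicle and agonist controls; replication: n of 1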
OX1R antag-1 = antagonists of human orexin 1 receptor; O43613; CHO/OX1R cells, Fluo-8 calcium fluorescence, orexin A; inhibition, % at 5 µM; hit rate 0.43% among 330,000; AID 434989;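 active means inhibition above its plate's threshold, mean inhibition of all tested compounds on the plate plus 3 SD, cut at about 37% in these data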
CHO parental Ca = counter-screen for OX1R antagonists: effect in parental CHO cells. AID 463079. inhibition, % at 5.6 µM. hit rate 0.63% among 330,000. parental CHO-K1, ATP-induced calcium, Fluo-8 fluorescence;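 active means inhibition above that plate's mean sample inhibition plus 3 SD, cut at about 26% in these data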
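Test system: untransfected parental CHO cell line; also added: ATP stimulus; dosing: 5.6 µM, single dose; signal: calcium-sensitive Fluo-8 fluorescence; measure: percent inhibition of ATP-evoked calcium rise, normalized to controls; benchmarks: low control ATP plus DMSO, high control DMSO only; replication: one well per compound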
OX1R antag-2 = antagonists of human orexin 1 receptor (OX1R); O43613; OX1R-expressing cells, FRET antagonist read-out; inhibition, % at 6.6 µM; hit rate 1.8% among 330,000; in the data active means inhibition mostly above about 38%, no sharp cut-off; inactive means mostly below about 40%
TAAR1 ag conf = human TAAR1 agonism, confirmed | shares compounds with TAAR1 agonist | CHO RD-HGA16 TAAR1, Fluo-8 calcium fluorescence; scaled: DMSO 0%, maximal phenethylamine 100% | activation, % at 3 µM | hit rate 82% among 2,400 | AID 651783;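 active means activation above a cutoff set at the run's mean compound activation plus 3 SD, cut at about 39% in these data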
Ga16 nonsel ag = counter-screen for TAAR1 agonists: nonselective agonists in parental cells; hit rate 50% among 2,400; activation, % at 3 µM; shares compounds with TAAR1 agonist; CHO-Ga16 parental, Fluo-8 calcium fluorescence; normalized to maximal ATP response, DMSO zero;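 active means activation above the run cutoff, the mean activation over all tested wells plus 3 SD, cut at about 12% in these data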
TAAR1 desens = TAAR1 response desensitization, agonist counter-screen; shares compounds with TAAR1 agonist; CHO RD-HGA16 hTAAR1, Fluo-8 calcium, beta-PEA response inhibition; hit rate 46% among 2,400; inhibition, % at 3 µM;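 active means inhibition above the run cutoff, the mean inhibition of all test compounds plus 3 SD, cut at about 49% in these data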;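 further: beta-PEA stimulus applied at its EC80; loss of beta-PEA calcium signal after compound pretreatment read as receptor desensitization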
Ga16 nonsel ant = nonselective Ga16 antagonism, counter-screen | hit rate 39% among 2,400 | shares compounds with TAAR1 agonist | inhibition, % at 3 µM | CHO-Ga16 ATP-induced calcium, Fluo-8 fluorescence;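 active means inhibition above the plate's mean compound inhibition plus 3 SD, computed per plate, cut at about 22% in these data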
Numbers stand for hits; - = inactive; . = not tested or not shown. Most compounds without a hit are left out; they make up all but 4% or so of the library.

SMILES	TAAR1 agonist	TAAR1 antag	OX1R antag-1	CHO parental Ca	OX1R antag-2	TAAR1 ag conf	Ga16 nonsel ag	TAAR1 desens	Ga16 nonsel ant
O=C(C(=O)N1CCC(CNS(=O)(=O)c2ccc(F)cc2)CC1)c1cc2ccccc2o1	-	-	.	.	.	.	.	.	.
Cc1ccccc1C(=O)c1cccn1CC(=O)NCc1ccccc1Cl	50	-	-	-	-	-	-	-	-
O=c1c2ccccc2c(C=Nc2cccc(O)c2)c(O)n1-c1ccc2c(c1)OCO2	62.2	-	-	-	-	81.8	40.8	67.2	26.0
O=C(Cn1cnc2c(oc3ccccc32)c1=O)NCCc1ccccc1	.	.	-	-	-	.	-	.	-
CCCCN(C(=O)CCOc1ccc(OCC)cc1)c1c(N)n(Cc2ccccc2)c(=O)[nH]c1=O	-	-	.	.	.	.	.	.	.
COC(=O)C1=C(C)N(Cc2ccccc2C(F)(F)F)C(=NCc2ccc(C(F)(F)F)cc2)NC1c1ccc(Cl)cc1 (stereo not given)	-	-	.	.	.	.	.	.	.
O=C(c1ccccc1)c1ccc(OCC(O)CNCc2ccc(F)cc2)cc1 (stereo not given)	48	-	.	.	.	48	19	-	24
CCCCCCCCN1C(=O)[C@@H](CC(=O)NCc2cccc3ccccc23)C[C@@]2(C(=O)OC)C1=C[C@H](C(C)(C)C)O[C@@H]2C	-	-	.	.	.	.	.	.	.
CCOc1ccc(-c2c(C(=O)N/N=C/c3ccco3)nnn2-c2nonc2N)cc1	92.2	-	-	-	-	63.8	48.6	-	-
COc1ccc(COC(=O)C2CCN(S(=O)(=O)c3ccc(C)cc3)CC2)cc1	-	-	-	-	-	.	.	.	.
O=[N+]([O-])c1cc(/C=N/n2c(-c3ccncc3)n[nH]c2=S)ccc1Cl	52	-	-	-	-	98	19	-	-
COC(=O)C1=C(C)N(Cc2cccc(C(F)(F)F)c2)C(=NCc2cc(OC)c(OC)c(OC)c2)NC1c1ccc(F)cc1 (stereo not given)	60	52	.	.	.	-	16	-	30
CCc1nnc(SCC(=O)Nc2ccc(N3CCN(S(C)(=O)=O)CC3)cc2)o1	-	-	-	-	-	.	.	.	.
COc1cccc(C(=O)CC(=O)C(=O)Nc2cccc([N+](=O)[O-])c2C)c1	60	-	-	-	-	120	75	77	41
NS(=O)(=O)c1ccc(CNC(=O)Cc2ccccc2F)cc1	-	-	-	-	-	.	.	.	.
N#CC1=C(N)OC2=C(CC/C2=C\c2ccccc2)C1c1ccccc1 (stereo not given)	64.2	70.7	-	-	-	45.6	68.7	67.1	77.1
COc1cccc(C(=O)N[C@H](C(=O)N2CCC[C@H]2C(=O)NCCc2ccccc2Cl)c2ccccc2)c1	56	52	.	.	.	91	-	84	-
Cn1c(=O)c(C(=O)COc2ccc(C#N)cc2)c(N)n(Cc2ccccc2)c1=O	119	50	-	-	-	100	52	49	27
CCOC(=O)c1cn(Cc2ccccc2)c(C(=O)OC(C)(C)C)c1O	82	68	-	-	-	73	56	70	57
O=C(O)CN1C(=O)S/C(=C\c2cccnc2)C1=O	-	-	-	-	-	.	.	.	.
CS(=O)(=O)NCCCNc1ccc(C(F)(F)F)cc1[N+](=O)[O-]	-	-	-	-	-	.	.	.	.
COc1ccc(OC)c(CCNC(=O)c2ccc3c(c2)N(Cc2ccccc2)CCS3)c1	-	-	-	-	-	.	.	.	.
O=C(c1cc(-c2ccc(O)cc2)on1)N1CCc2ccccc2C1	71.5	-	-	-	-	91.1	17.2	67.1	-
COc1ccc(CCNC(=O)C2CC=CCC2C(=O)O)cc1 (stereo not given)	49.9	-	-	-	-	59.7	-	-	-
CCN(Cc1ccncc1)C(=O)C1CCC(=O)N(Cc2ccc(Cl)cc2)C1 (stereo not given)	-	-	-	-	-	.	.	.	.
CCC1(c2ccc(F)cc2)NC(=O)N(CC(=O)Nc2ccc(-c3nc4ccc(C)cc4s3)cc2)C1=O (stereo not given)	-	-	-	-	-	.	.	.	.
